Converted amounts (≈) assume the structure as drawn. The source made the active and inactive calls. The rule behind the calls is not given here.
Experiments:
Nakaseomyces glabratus [1] = experiment: Antifungal activity against Candida glabrata ATCC 2001 assessed as reduction in fungal cell growth incubated for 24 hrs by MTT based broth double dilution method; assay type: functional; settings: ATCC 2001, 24 h
Summary of the method: (§1)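 Broth double-dilution in Casitone broth. Starter cultures were grown 24 or 48 h at 37 °C, 5% CO₂, diluted 1:100, and added to serial two-fold dilutions at 64 to 0.007 µg/mL. Final inoculum was 5 x 10^4 to 5 x 10^5 CFU/mL; DMSO was 0.0012–1.3%. Plates were incubated at 37 °C, 5% CO₂, then MTT was added for 2 h. MIC followed CLSI M27-A3. Triplicates, two independent experiments.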

Candida dubliniensis = experiment: Antifungal activity against Candida dubliniensis T-99 assessed as reduction in fungal cell growth incubated for 24 hrs by MTT based broth double dilution method; assay type: functional; settings: T-99, 24 h; summary of the method: as §1
[2] = (§2) Cytotoxicity against human HEK293T cells assessed as reduction in cell viability at 5 to 50 uM incubated for 24 hrs by XTT assay relative to control; assay type: cell-based, HEK-293T; settings: HEK293T cells, read-out: INH
Summary of the method: (§3)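 HEK-293T cells were grown in DMEM with 10% FBS, 1% NEAA, 1% pyruvate and pen-strep-nystatin at 37 °C and 5% CO2. 7000 cells/well were seeded on poly-D-lysine-coated wells. After 24 h the medium was renewed and compounds were added at 5–50 µM from 1 mM stocks in 10% DMSO/0.3% Tween/PBS. After 24 h, XTT was added for 2 h at 37 °C, with absorbance read at 475 nm (reference 660 nm).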

[3] = Cytotoxicity against human HepG2 cells assessed as reduction in cell viability at 5 to 50 uM incubated for 24 hrs by XTT assay relative to control; assay type: cell-based; settings: read-out: INH
Summary of the method: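 HepG2 cells were maintained in RPMI with 15% FBS, 1% NEAA, 1% pyruvate and pen-strep-nystatin at 37 °C and 5% CO2. 4000 cells/well were plated on poly-D-lysine coating and given fresh medium after 24 h. Compounds were dosed at 5–50 µM from 1 mM stocks in 10% DMSO/0.3% Tween/PBS and incubated 24 h. Viability was read by XTT (2 h, 37 °C) at 475 nm against 660 nm.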

Nakaseomyces glabratus [4] = experiment: Antifungal activity against Candida glabrata ATCC 66032 assessed as reduction in fungal cell growth incubated for 24 hrs by MTT based broth double dilution method; assay type: functional; settings: ATCC 66032, 24 h; summary of the method: as §1
HepG2 = experiment: Cytotoxicity against human HepG2 cells assessed as reduction in cell viability at 5 to 50 uM incubated for 24 hrs by XTT assay; assay type: cell-based; settings: hepg2, 24 h
Summary of the method: (§4)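 HEK-293T were grown in DMEM with 10% FBS; HepG2 in RPMI with 15% FBS; both at 37 °C, 5% CO₂. Cells (4000 HepG2 or 7000 HEK-293T per well) were seeded on poly-D-lysine wells. After 24 h the medium was renewed and compounds added at 5–50 µM from 1 mM stocks in 10% DMSO/0.3% Tween/PBS. After 24 h more, XTT was added for 2 h at 37 °C; absorbance was read at 475 nm against 660 nm reference.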

Candida albicans [5] = experiment: Antifungal activity against Candida albicans SN152 assessed as reduction in fungal cell growth incubated for 24 hrs by MTT based broth double dilution method; assay type: functional; settings: SN152, 24 h; summary of the method: as §1
Candida parapsilosis [6] = experiment: Antifungal activity against Candida parapsilosis ATCC 90018 assessed as reduction in fungal cell growth incubated for 24 hrs by MTT based broth double dilution method; assay type: functional; settings: Lodderomyces parapsilosis, ATCC 90018, 24 h; summary of the method: as §1
Candida albicans [7] = experiment: Antifungal activity against Candida albicans ATCC 90028 assessed as reduction in fungal cell growth incubated for 48 hrs by MTT based broth double dilution method; assay type: functional; settings: ATCC 90028, 48 h; summary of the method: as §1
Nakaseomyces glabratus [8] = experiment: Antifungal activity against Candida glabrata ATCC 66032 assessed as reduction in fungal cell growth incubated for 48 hrs by MTT based broth double dilution method; assay type: functional; settings: ATCC 66032, 48 h; summary of the method: as §1
Nakaseomyces glabratus [9] = experiment: Antifungal activity against Candida glabrata 192 assessed as reduction in fungal cell growth incubated for 24 hrs by MTT based broth double dilution method; assay type: functional; settings: Nakaseomyces glabratus, 192, 24 h; summary of the method: as §1
Nakaseomyces glabratus [10] = experiment: Antifungal activity against Candida glabrata 192 assessed as reduction in fungal cell growth incubated for 48 hrs by MTT based broth double dilution method; assay type: functional; settings: Nakaseomyces glabratus, 192, 48 h; summary of the method: as §1
Candida parapsilosis [11] = experiment: Antifungal activity against Candida parapsilosis ATCC 22019 assessed as reduction in fungal cell growth incubated for 24 hrs by MTT based broth double dilution method; assay type: functional; settings: Lodderomyces parapsilosis, ATCC 22019, 24 h; summary of the method: as §1
Candida albicans [12] = experiment: Antifungal activity against Candida albicans P-87 assessed as reduction in fungal cell growth incubated for 24 hrs by MTT based broth double dilution method; assay type: functional; settings: P-87, 24 h; summary of the method: as §1
Candida albicans [13] = experiment: Antifungal activity against Candida albicans SN152 assessed as reduction in fungal cell growth incubated for 48 hrs by MTT based broth double dilution method; assay type: functional; settings: SN152, 48 h; summary of the method: as §1
HEK-293T [14] = experiment: Cytotoxicity against human HEK293T cells assessed as reduction in cell viability at 5 to 50 uM incubated for 24 hrs by XTT assay; assay type: cell-based; summary of the method: as §4
Cytochrome P450 3A4 = Cytochrome P450 3A4 (Homo sapiens, UniProt P08684); experiment: Inhibition of recombinant human CYP3A4 using Luciferin-PPXE as substrate preincubated for 10 mins followed by NADPH addition measured after 15 mins by luminometric method; assay type: ADME
Summary of the method: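 P450-Glo luminescent assay, Luciferin-PPXE substrate. Compound was mixed with membranes containing recombinant human CYP3A4; controls were vehicle with membranes lacking CYP3A4. After 10 min preincubation at 37 °C, NADPH regeneration reagent was added and the mixture kept 15 min at 37 °C. Luciferin detection reagent stopped the reaction; after 20 min at room temperature, luminescence was read. Duplicates.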

Candida albicans [15] = experiment: Antifungal activity against Candida albicans ATCC 90028 assessed as reduction in fungal cell growth incubated for 24 hrs by MTT based broth double dilution method; assay type: functional; settings: ATCC 90028, 24 h; summary of the method: as §1
[16] = system: Meyerozyma guilliermondii; experiment: Antifungal activity against Candida guilliermondii T-47 assessed as reduction in fungal cell growth incubated for 24 hrs by MTT based broth double dilution method; assay type: functional; settings: T-47, 24 h; summary of the method: as §1
Candida albicans [17] = experiment: Antifungal activity against ERG11/ERG3 knocked out Candida albicans SN152 assessed as zone of inhibition at 25 ug […] by disk diffusion method; assay type: functional, organism-based
Candida albicans [18] = experiment: Antifungal activity against Candida albicans SN152 assessed as zone inhibition at 25 ug incubated for 24 hrs by disk diffusion method; assay type: functional, organism-based
Summary of the method: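 Strains were streaked on YPD agar and grown at 30 °C: 24 h for parental SN152, 48 h for the erg11ΔΔ erg3ΔΔ mutant. Colonies were suspended in PBS and adjusted to OD 0.02 (SN152) or 0.03 (mutant), then spread on Casitone plates. A 6-mm disk loaded with 25 µg compound was placed centrally. Plates were incubated at 30 °C and photographed after 24 h.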

HEK-293T [19] = experiment: as §2; assay type: cell-based; settings: hek-293t, 24 h, 50 µM; summary of the method: as §3
[20] = Drug distribution in Candida glabrata 2001 assessed as subcellular compound distribution at 10 uM incubated for 60 mins by fluorescent imaging analysis; assay type: ADME; settings: nakaseomyces glabratus, 1 h
Summary of the method: (§5)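 Yeast were grown overnight at 30 °C in YPD liquid, diluted 1:10, and grown 2 h at 30 °C to log phase. Fluorescent azole was added at 10 µM final and incubated 60 min in the dark. Cells were washed once in PBS and imaged on slides in bright field and fluorescence (ex 427 nm, em 510 nm).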

[21] = Drug distribution in Candida albicans SN152 assessed as subcellular compound distribution at 10 uM incubated for 60 mins by fluorescent imaging analysis; assay type: ADME; settings: 1 h; summary of the method: as §5

Cytochrome P450 3A4, sequence (P08684 whole entry): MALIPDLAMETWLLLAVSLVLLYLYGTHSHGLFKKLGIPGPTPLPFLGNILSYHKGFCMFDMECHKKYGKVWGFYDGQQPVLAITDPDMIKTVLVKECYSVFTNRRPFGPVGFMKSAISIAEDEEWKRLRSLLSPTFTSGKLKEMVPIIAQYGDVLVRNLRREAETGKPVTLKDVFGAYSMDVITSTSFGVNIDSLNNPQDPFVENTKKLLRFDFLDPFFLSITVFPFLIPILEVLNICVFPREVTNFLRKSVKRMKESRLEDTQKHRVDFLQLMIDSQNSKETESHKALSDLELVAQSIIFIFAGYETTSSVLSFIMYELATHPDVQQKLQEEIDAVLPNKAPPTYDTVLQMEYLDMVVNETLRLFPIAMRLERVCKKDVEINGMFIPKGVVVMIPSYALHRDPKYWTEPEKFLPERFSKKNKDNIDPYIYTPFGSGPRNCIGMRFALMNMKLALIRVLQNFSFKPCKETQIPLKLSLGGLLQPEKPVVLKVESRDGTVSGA

SMILES	MIC (Nakaseomyces glabratus [1]) [µg/mL]	MIC (Candida dubliniensis) [µg/mL]	cytotoxicity at 24 h, up to 50 µM [2] [%]	cytotoxicity at 24 h, up to 50 µM [3] [%]	MIC (Nakaseomyces glabratus [4]) [µg/mL]	Activity (HepG2)	MIC (Candida albicans [5]) [µg/mL]	MIC (Candida parapsilosis [6]) [µg/mL]	MIC (Candida albicans [7]) [µg/mL]	MIC (Nakaseomyces glabratus [8]) [µg/mL]	MIC (Nakaseomyces glabratus [9]) [µg/mL]	MIC (Nakaseomyces glabratus [10]) [µg/mL]	MIC (Candida parapsilosis [11]) [µg/mL]	MIC (Candida albicans [12]) [µg/mL]	MIC (Candida albicans [13]) [µg/mL]	Activity (HEK-293T [14])	MIC (Candida albicans [15]) [µg/mL]	MIC [16] [µg/mL]	inhibition zone (IZ) (Candida albicans [17])	inhibition zone (IZ) (Candida albicans [18])	also measured
CCC(CC)Oc1ccc2cc(C(=O)NCC(O)(Cn3ccnc3)c3ccc(Cl)cc3Cl)c(=O)oc2c1 (racemic)	2 (≈ 3.67 µM)	0.25 (≈ 0.459 µM)	< 40	< 40	2 (≈ 3.67 µM)	Non-Toxic	0.06 (≈ 0.11 µM)	0.125 (≈ 0.23 µM)	0.06 (≈ 0.11 µM)	> 64	0.5 (≈ 0.918 µM)	1 (≈ 1.84 µM)	0.5 (≈ 0.918 µM)	0.06 (≈ 0.11 µM)	0.06 (≈ 0.11 µM)	Non-Toxic	0.03 (≈ 0.0551 µM)	0.25 (≈ 0.459 µM)			IC50 (Cytochrome P450 3A4): 251 nM
CC(=O)N1CCN(c2ccc(OCC3COC(Cn4ccnc4)(c4ccc(Cl)cc4Cl)O3)cc2)CC1 (racemic) [KETOCONAZOLE]	1 (≈ 1.88 µM)	0.007 (≈ 0.0132 µM)	< 40	< 40	1 (≈ 1.88 µM)	Toxic	0.007 (≈ 0.0132 µM)	0.007 (≈ 0.0132 µM)	0.007 (≈ 0.0132 µM)	4 (≈ 7.53 µM)	0.06 (≈ 0.113 µM)	0.125 (≈ 0.235 µM)	0.007 (≈ 0.0132 µM)	0.007 (≈ 0.0132 µM)	0.007 (≈ 0.0132 µM)	Toxic	0.007 (≈ 0.0132 µM)	0.007 (≈ 0.0132 µM)	Active	Active	
C[C@@H](c1ncncc1F)[C@](O)(Cn1cncn1)c1ccc(F)cc1F [VORICONAZOLE]	2 (≈ 5.73 µM)	0.06 (≈ 0.172 µM)		< 40	0.5 (≈ 1.43 µM)		0.007 (≈ 0.02 µM)	0.015 (≈ 0.0429 µM)	0.007 (≈ 0.02 µM)	4 (≈ 11.5 µM)	0.125 (≈ 0.358 µM)	0.25 (≈ 0.716 µM)	0.03 (≈ 0.0859 µM)	0.007 (≈ 0.02 µM)	0.007 (≈ 0.02 µM)		0.007 (≈ 0.02 µM)	0.06 (≈ 0.172 µM)	inactive	Active	Activity (HEK-293T [19]): < 40%
CCN(CC)c1ccc2cc(C(=O)NCC(O)(Cn3cncn3)c3ccc(F)cc3F)c(=O)oc2c1 (racemic)	16 (≈ 32.2 µM)	1 (≈ 2.01 µM)			4 (≈ 8.04 µM)		0.03 (≈ 0.0603 µM)	0.125 (≈ 0.251 µM)	0.125 (≈ 0.251 µM)	> 64	8 (≈ 16.1 µM)	> 64	1 (≈ 2.01 µM)	0.06 (≈ 0.121 µM)	0.125 (≈ 0.251 µM)		0.06 (≈ 0.121 µM)	1 (≈ 2.01 µM)	inactive	Active	Drug uptake [20]: Active; Drug uptake [21]: Active; IC50 (Cytochrome P450 3A4): 1020 nM

Reference: ChEMBL document CHEMBL4351026, “Antifungal activity, mode of action variability, and subcellular distribution of coumarin-based antifungal azoles” (Eur J Med Chem, 2019)
